Screening results as filed in PubChem BioAssay.
Only some compounds are listed: those with a hit (about 6.5% of all), similar ones and a draw of the others.
PostGolgi ctrl: growth inhibition of yeast control strain, primary screen, counter-screen for post-Golgi transport modulator project; AID 738, 2007; actives 5% (n = 98,000); inhibition, % at 10 µM; efflux-deficient yeast background strain, growth absorbance A615, 16 h
E coli WT exp: growth inhibitors of wild-type E. coli, primary screen, strain BW25113, expanded library, OD600 | OD600 absorbance | growth inhibition, % at 100 µM | actives 0.15% (n = 98,000) | AID 710, 2007;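 active = growth inhibition above about 50% at one test dose, limit read from the data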;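 also: growth measured after 20 h incubation at 37 °C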
PostGolgi yeast: phenotypic screen on post-Golgi transport, primary screen. actives 0.9% (n = 98,000). post-Golgi transport phenotypic cell assay. AID 739, 2007. inhibition, % at 10 µM;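 also: yeast cells grown in 1536-well plates; yeast grown about 18 h at 30C before absorbance read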
Calb biofilm kill: clotrimazole potentiators killing Candida biofilms, primary screen, with clotrimazole, Alamar Blue; C. albicans biofilm + clotrimazole; inhibition, % at 6 µM; actives 0.14% (n = 85,000);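 active = inhibition above 20%; inactive = inhibition below 20%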;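 also: preformed 24 hr biofilms exposed to compound for 48 hr; 0% = biofilm without compound and 100% = blank killed by clotrimazole plus chlorhexidine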
tolC growth inh: growth inhibitors of E. coli tolC mutant, primary screen, strain BW25113 ΔtolC::kan, 384-well. OD615. growth inhibition, % at 10 µM (by protocol). actives 2.2% (n = 65,000). AID 573, 2007;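 active = growth inhibition at or above a cutoff equal to the mean over every tested compound plus 3 SD, cut at about 60% in these data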;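 also: growth measured after 20 h incubation at 37 °C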
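test system = E. coli BW25113 ΔtolC::kan bacteria | medium = LB with kanamycin 50 µg/mL | signal = OD at 615 nm | schedule = 37 °C, 20 h exposure | evaluation = % inhibition of E. coli growth | compound dosing = one dose of 10 µM final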
PTK2B oligo ant: antagonists of Pyk2 self-association, primary screen, Q293 cells, FERM NanoBiT luminescence, HTS. Protein-tyrosine kinase 2-beta (Homo sapiens), Q14289. hits give low values. z-score (the deposit names both 25 µM and 10 µM). actives 0.83% (n = 99,000). AID 1347419, 2020;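 active = Z-score of -3 or lower, scaled per plate to the spread of control and sample wells; inactive = z-score above -3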;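 also: negative z-score means lost luminescence so less FERM oligomerization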
* marks the source's active call; other numbers are inactive results; . = not tested or not shown. Rule as the data show it, unless noted: active = inhibition above about 30%; inactive = the rest.

SMILES | PostGolgi ctrl | E coli WT exp | PostGolgi yeast | Calb biofilm kill | tolC growth inh | PTK2B oligo ant
COCCn1c(-c2ccc(Cl)cc2)cnc1SCC(=O)NCc1cccs1 | 10.5 | 7.0 | 6.3 | 5.3 | 13.1 | -0.3
CC1=Nc2ncnn2C(c2ccccc2)/C1=N\O (stereo not drawn) | 6.5 | 4.0 | -1.7 | 4.3 | -9.4 | -0.61
Cc1cccc(OCCn2c(CCCO)nc3ccccc32)c1 | 30.3* | 6.0 | 4.7 | . | 4.3 | 0.19
Cc1ccc(/C=C/C2=NN(Cc3ccccc3Cl)C(=O)CC2)cc1 | 41.4* | -9.0 | -0.9 | 5.6 | . | -1.53
CC(C)(C)NC(=O)COC(=O)c1cc(F)c(F)cc1Cl | 3.0 | 11.0 | -5.8 | . | . | 1.73
Cn1c(SCC(=O)c2ccc(F)cc2)nnc1-c1cnccn1 | 39.0* | -4.0 | 5.5 | -0.9 | -11.7 | 0.39
CCCCN(CC)c1nc(N)c(C#N)c(CC#N)c1C#N | 14.7 | 7.0 | 19.9 | 7.1 | . | -0.4
CC1CC(C)CN(S(=O)(=O)c2cccc(C(=O)OCCN3CCCC3=O)c2)C1 (stereo not drawn) | 11.0 | 7.0 | -2.6 | 1.5 | . | 1.05
CCN1CCc2c(sc(NC(=O)Nc3ccc(Cl)c(Cl)c3)c2C(N)=O)C1 | . | . | . | . | . | -0.3
Cc1ccc(OCCCCn2cnc3ccccc32)c(C)c1 | 32.2* | 9.0 | -3.5 | 5.7 | . | 0.6
Cc1c(S(=O)(=O)N2CCN(C(=O)c3ccco3)CC2)c(=O)n(C)c(=O)n1C | 3.3 | 8.0 | -4.0 | 14.0 | -8.8 | .
O=C(Cn1cnc2c(cnn2-c2ccc(F)cc2)c1=O)N1CCN(c2ccccc2F)CC1 | 6.2 | -11.0 | -8.8 | 10.1 | -8.7 | 0.57
CN1CCN(c2ccc(Cl)cc2NC(=O)C2COc3ccccc3O2)CC1 (stereo not drawn) | 30.2* | -8.0 | -2.8 | 2.6 | 7.7 | -0.87
COc1cc(NC(=O)c2ccccc2-c2ccccc2)cc(OC)c1 | . | . | . | . | . | -1.06
COc1ccc(CNC(=O)CN(Cc2ccc(Cl)cc2)S(=O)(=O)c2ccccc2)cc1 | 39.1* | -11.0 | -7.1 | 3.7 | . | -1.02
COCCn1nnnc1C(c1ccc2ncccc2c1)N1CCN(c2ccccc2F)CC1 (stereo not drawn) | 29.2 | -4.0 | -11.3 | 3.1 | -13.6 | -1.94
COc1ccc(OC)c(NC(=O)C2C3CC4OC(=O)C2C4C3)c1 (stereo not drawn) | 3.1 | 6.0 | 0.7 | 6.0 | -8.2 | -0.71
COc1ccc(-c2cnc(SCC(=O)Nc3ccc4c(c3)OCO4)n2Cc2ccco2)cc1 | 12.3 | -19.0 | -4.7 | 7.2 | 66.0* | -2.07
CCCn1c2ccccc2c2nnc(SCC(=O)OCC)nc21 | 39.3* | -32.0 | 4.2 | 10.0 | 5.9 | -1
CN(C)CCCNC(=O)c1ccccn1 | 9.6 | 0.0 | 7.1 | 3.4 | . | -2.11
CCOC(=O)C1CCCN(c2c(Nc3cccc(C)c3)c(=O)c2=O)C1 (stereo not drawn) | 3.7 | 3.0 | 0.2 | 17.1 | -5.2 | .
CC(C)(C)NC1=CC(=O)OC12CCCCC2 | 3.6 | -7.0 | -13.4 | 5.5 | -13.8 | 0.46
CCN(CC)S(=O)(=O)c1ccc2c3c(cccc13)C(=O)N2 | 7.0 | 6.0 | -5.3 | 3.5 | 17.1 | .
COc1ccc2c3c(cccc13)NN=C2C | . | . | . | -3.6 | 0.2 | .
O=C(O)c1ccc2c(c1)C(=O)N(CCC1=CCCCC1)C2=O | 2.0 | 1.0 | -6.7 | -3.7 | -10.1 | 0.5
SMILES | PostGolgi ctrl | E coli WT exp | PostGolgi yeast | Calb biofilm kill | tolC growth inh | PTK2B oligo ant
Cc1cccc(C(=O)O/N=C2/CC3CCC2(C)C3(C)C)c1 (stereo not drawn) | . | . | . | 3.5 | . | -0.43
COc1ccc(/C=C2\C(=O)N(c3c(Cl)cc(Cl)cc3Cl)N=C2NC(=O)c2cccc([N+](=O)[O-])c2)cc1 | . | . | . | . | . | -3.66*
CCC(CC)c1nnc(NC(=O)c2c(C)nn(Cc3ccccc3Cl)c2C)s1 | 10.9 | -13.0 | -7.8 | 6.7 | . | 1.44
NC1=NC(c2ccc(Cl)cc2)n2c(nc3ccccc32)N1 (stereo not drawn) | 9.6 | 6.0 | 20.1 | . | 1.7 | 1.53
O=C(CN1CCN(c2nc(-c3ccc(F)cc3)cs2)CC1)NCc1ccc2c(c1)OCO2 | 21.1 | -4.0 | 4.4 | 2.2 | 80.3* | 1.41
Cc1ccc(CSc2nc3c(c(N(C)C)n2)CCCC3)cc1 | 41.2* | 6.0 | -15.1 | . | . | 0.28
CC1(C)N([O-])C2=C(c3ccccc3C2=O)[N+](=O)C1(C)C | -9.1 | -3.0 | -1.1 | -2.4 | . | 0
[O-][N+]1=c2ccc(Nc3ccccc3)cc2=NC12CCCCC2 | 5.2 | 23.0 | -10.8 | 7.3 | 89.8* | -1.04
Cc1nc(N2CCN(S(=O)(=O)c3cccc4nonc34)CC2)c2c3c(sc2n1)CCCC3 | 58.7* | -14.0 | 25.0 | -4.1 | 49.5 | 1.8
CCOC(=O)Nc1nc(-c2ccccc2)c(C(=O)c2ccc(Cl)cc2)s1 | 27.0 | -18.0 | 8.6 | . | . | -3.4*
COc1ccc(CCNc2oc(-c3ccccc3OC)nc2C#N)cc1 | 17.6 | -18.0 | -5.2 | 5.6 | 59.5 | -1
CCCCN(CC)c1nc(N)c2c(N)nc(OCC)cc2c1C#N | 75.8* | -10.0 | 2.4 | -1.0 | . | -0.69
CN=c1scc(C)n1/N=C/c1ccc(O)c(O)c1O | 5.8 | 19.0 | -4.7 | -1.4 | . | -0.7
O=C(Nc1ccc(N2CCN(C(=O)c3ccc(Cl)cc3)CC2)cc1)c1cc2ccccc2o1 | 2.2 | -7.0 | 7.3 | -3.0 | . | -2.87
Cc1ccc(S(=O)(=O)N[C@H](C(=O)OCn2nnc3ccccc3c2=O)C(C)C)cc1 | 34.9* | -7.0 | 2.9 | 1.7 | . | 0.96
COC(=O)c1ccccc1NC(=O)CSCC(=O)Nc1ccccc1 | -4.8 | 8.0 | 13.0 | . | . | 0.13
CCOc1ccc(N=C2NC(=O)S/C2=C\c2ccc(N(C)C)cc2)cc1 | 34.3* | -25.0 | -5.1 | . | . | -2.2
N#Cc1nc(Cc2cccc3ccccc23)oc1NCCCn1ccnc1 | 11.6 | 9.0 | -3.8 | 1.9 | 60.9* | 0.07
COc1ccc(S(=O)(=O)NCCOc2ccccc2)cc1OC | 33.1* | -2.0 | -6.9 | 4.4 | -3.1 | -0.32
CCN(CCCNC(=O)CN1C(=O)COc2ccccc21)c1cccc(C)c1 | 10.6 | -7.0 | -0.2 | 7.1 | 11.0 | -0.03
Cc1cccc(OCCCn2c(CCNC(=O)C(C)C)nc3ccccc32)c1 | . | . | . | . | . | 1.2
COc1cc(C2c3c(-c4cc(C)cc(C)c4O)n[nH]c3C(=O)N2CCCO)cc(OC)c1OC (stereo not drawn) | -1.2 | -7.0 | 6.4 | 6.8 | -29.6 | -0.89
O=C(C#Cc1cccc([N+](=O)[O-])c1)c1ccccc1 | 64.1* | -5.0 | 91.3* | 6.4 | . | -0.62
N#CCSc1n[nH]c2nc3c(c(=O)n12)C1(CCCC1)Cc1ccccc1-3 | 21.1 | 7.0 | 1.4 | -2.6 | 97.7* | -2.97
O=C(c1cc2ccccc2c(=O)o1)N1CCc2ccccc2C1 | 12.1 | -6.0 | -0.6 | 1.2 | -2.7 | -0.12
COC(=O)c1ccc(Oc2cc(C)nc(NCc3ccccc3)n2)cc1 | 5.3 | -5.0 | -8.3 | -2.8 | 7.2 | -0.9
O=C(c1ccccc1)N1CCN2C(=O)c3ccccc3C12c1ccc(Cl)cc1 (stereo not drawn) | 10.1 | -13.0 | -5.4 | 6.2 | . | -1.48
